Data: ChEMBL document CHEMBL4118075, “Thiophene/thiazole-benzene replacement on guanidine derivatives targeting α2-Adrenoceptors” (Eur J Med Chem, 2017)
Activity calls are given as the source filed them. No cut-off for these calls is given here.

Key:
[1] = biological target: T1, Adrenergic receptor alpha-2 (Homo sapiens) (UniProt P08913+P18825+P18089); test: Activity at alpha2 adrenergic receptor in human brain prefrontal cortex membranes assessed as effect on UK14304-induced [35S]GTPgammaS binding at 10^-5 M after 120 mins by microbeta liquid scintillation spectrometry (reference value: 132 +/- 2%); assay type: functional; details: Membrane
[2] = biological target: T2, Adrenergic receptor alpha-2 (Homo sapiens, UniProt P08913+P18825+P18089); test: Activity at alpha2 adrenergic receptor in human brain prefrontal cortex membranes assessed as effect on UK14304-induced [35S]GTPgammaS binding by measuring UK14304 EC50 at 10^-5 M after 120 mins by microbeta liquid scintillation spectrometry (reference value: 0.4 +/- 0.01 uM); assay type: functional, Membrane
T2 sequence (P08913 whole entry): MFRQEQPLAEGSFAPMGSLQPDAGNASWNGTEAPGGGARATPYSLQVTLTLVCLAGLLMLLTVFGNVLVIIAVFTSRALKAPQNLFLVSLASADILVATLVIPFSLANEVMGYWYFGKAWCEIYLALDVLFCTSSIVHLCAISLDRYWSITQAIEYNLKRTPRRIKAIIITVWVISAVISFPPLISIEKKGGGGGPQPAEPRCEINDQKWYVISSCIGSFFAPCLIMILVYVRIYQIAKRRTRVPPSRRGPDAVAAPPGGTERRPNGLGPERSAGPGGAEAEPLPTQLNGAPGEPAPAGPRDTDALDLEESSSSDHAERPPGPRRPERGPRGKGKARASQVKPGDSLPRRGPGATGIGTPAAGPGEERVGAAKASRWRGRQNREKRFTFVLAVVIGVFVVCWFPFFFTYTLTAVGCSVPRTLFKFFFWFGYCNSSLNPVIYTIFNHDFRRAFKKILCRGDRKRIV
T2 sequence (P18825 whole entry): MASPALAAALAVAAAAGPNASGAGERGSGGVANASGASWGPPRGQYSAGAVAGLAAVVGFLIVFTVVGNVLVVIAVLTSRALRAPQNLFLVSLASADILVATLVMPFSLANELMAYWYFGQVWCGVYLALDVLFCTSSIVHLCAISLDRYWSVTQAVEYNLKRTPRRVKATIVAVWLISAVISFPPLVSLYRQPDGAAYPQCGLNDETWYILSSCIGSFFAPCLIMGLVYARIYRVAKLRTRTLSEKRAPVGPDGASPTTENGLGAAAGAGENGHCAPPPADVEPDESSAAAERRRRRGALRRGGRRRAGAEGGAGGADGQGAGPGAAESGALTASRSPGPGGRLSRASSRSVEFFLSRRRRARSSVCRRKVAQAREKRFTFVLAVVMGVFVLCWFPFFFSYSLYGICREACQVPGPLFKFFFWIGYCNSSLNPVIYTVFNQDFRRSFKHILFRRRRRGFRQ
T2 sequence (P18089 whole entry): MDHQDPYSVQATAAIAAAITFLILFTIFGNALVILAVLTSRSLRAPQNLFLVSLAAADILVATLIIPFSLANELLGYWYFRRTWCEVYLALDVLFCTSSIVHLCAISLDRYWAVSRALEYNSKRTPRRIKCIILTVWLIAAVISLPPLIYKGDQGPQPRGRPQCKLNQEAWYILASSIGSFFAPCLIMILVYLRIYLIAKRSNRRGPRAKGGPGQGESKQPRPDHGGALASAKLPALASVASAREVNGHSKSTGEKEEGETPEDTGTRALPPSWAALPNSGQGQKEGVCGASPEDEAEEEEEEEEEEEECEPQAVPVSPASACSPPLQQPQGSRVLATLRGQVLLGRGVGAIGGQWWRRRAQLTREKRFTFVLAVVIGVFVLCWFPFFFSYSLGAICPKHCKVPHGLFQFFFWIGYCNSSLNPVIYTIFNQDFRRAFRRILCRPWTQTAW

[3] = biological target: T1, Adrenergic receptor alpha-2 (Homo sapiens); test: Agonist activity at alpha2 adrenergic receptor in human brain prefrontal cortex membranes assessed as stimulation of [35S]GTPgammaS binding at 10^-12 to 10^-3 M after 120 mins by microbeta liquid scintillation spectrometry; assay type: functional; details: Membrane
Method in brief: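 GTPγS exchange in human prefrontal cortex P2 membranes (20 µg/well) with 0.5 nM [35S]GTPγS, in EGTA/MgCl₂/100 mM NaCl/GDP/Tris pH 7.4 buffer. Ten concentrations from 10⁻¹² to 10⁻³ M; 30 °C for 120 min with shaking. Filtered on GF/C and scintillation counted; nonspecific binding with 10 µM GTPγS. EC50 and Emax expressed as % over basal binding.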

[4] = biological target: T2, Adrenergic receptor alpha-2; test: Displacement of [3H]RX821002 from alpha2 adrenergic receptor in human brain prefrontal cortex membranes after 30 mins by microbeta liquid scintillation spectrometry; set-up: species or system Membrane
Method in brief: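 Competition binding on post-mortem human PFC P2 membranes in 50 mM Tris-HCl pH 7.5. [3H]RX821002 at 2 nM; competitor at 10 concentrations from 10⁻¹² to 10⁻³ M; 30 min at 25 °C. Vacuum filtration on GF/C, scintillation counting. Nonspecific binding defined with adrenaline 10⁻⁵ M. Ki from nonlinear regression with a one-site model.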

[5] = biological target: T1, Adrenergic receptor alpha-2 (Homo sapiens); test: Agonist activity at alpha2 adrenergic receptor in human brain prefrontal cortex membranes assessed as stimulation of [35S]GTPgammaS binding at 10^-5 M after 120 mins in presence of antagonist RX821002 by microbeta liquid scintillation spectrometry; assay type: functional; details: Membrane

| Structure (SMILES) | Emax [1] [%] | EC50 [2] [nM] | Activity [3] | Ki [4] [nM] | Activity [5] |
| --- | --- | --- | --- | --- | --- |
| Cl.N=C(N)Nc1cc2c(s1)CCC2 | 111 | 500 | inactive | 87.9 | – |
| Cl.N=C(N)NCCc1cccs1 | 117 | 1700 | – | 751 | – |
| CCOC(=O)c1c(NC(=N)N)sc2c1CCCC2.Cl | – | – | – | 9086 | – |
| Cl.N=C(N)Nc1nc2c(s1)CCC2 | 126 | 1500 | inactive | 706 | – |
| Cl.N=C(N)Nc1ccsc1 | – | – | – | 1968 | – |
| Cl.N#Cc1c(NC(=N)N)sc2c1CCC2 | – | – | – | 2215 | – |
| CCOC(=O)c1c(NC(=N)N)sc2c1CCCCC2.Cl | – | – | – | > 100000 | – |
| COC(=O)c1ccsc1NC(=N)N.Cl | – | – | – | > 100000 | – |
| CCOC(=O)c1c(C)csc1NC(=N)N.Cl | – | – | – | 66530 | – |
| Cl.N=C(N)Nc1cc2c(s1)CCCC2 | 111 | 800 | inactive | 31.3 | – |
| Cl.N=C(N)Nc1nc2c(s1)CCCC2 | 105 | 11400 | inactive | 1205 | – |
| Cl.N#Cc1c(NC(=N)N)sc2c1CCCCC2 | – | – | – | 1198 | – |
| Cl.N=C(N)NCc1cccs1 | – | – | – | 3928 | – |
| Cl.N#Cc1c(NC(=N)N)sc2c1CCCC2 | 128 | 6600 | inactive | 733 | – |
| CCOC(=O)c1c(NC(=N)N)sc2c1CCC2.Cl | – | – | – | 30150 | – |
| Cl.N=C(N)Nc1cc2c(s1)CCCCC2 | 124 | 10700 | Active | 156 | inactive |
| COC(=O)c1sccc1NC(=N)N.Cl | – | – | – | > 100000 | – |
